In paper PMC2413043 (The Journal of Experimental Medicine, 2008):

Key:
COX-2 and CXCL2 = COX-2 and CXCL2 expression by RT-PCR in RAW cells; format: cell-based, mouse; details: LPS and TSA, Fig. 1 H and Fig. S1
In short: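 RAW 264.7 cells grown in DME with 10% FBS and penicillin/streptomycin. Cells exposed to LPS, TSA or both for 4 h, then assessed for COX-2 and CXCL2 expression by RT-PCR.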

p38 = test: Phosphorylation of p38 by immunoblot in RAW cells; format: cell-based, mouse; details: RAW cells pretreated 30 ng/ml TSA 1 h, 100 ng/ml LPS 30 min
In short: (§1)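 RAW 264.7 cells (DME, 10% FBS) pretreated with TSA 30 ng/ml for 1 h, then LPS 100 ng/ml for 30 min. Whole-cell lysates were immunoblotted with antibodies to phosphorylated and total forms of the MAPK in question.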

ERK1/2 = test: Phosphorylation of ERK1/2 by immunoblot in RAW cells; format: cell-based, mouse; details: RAW cells pretreated 30 ng/ml TSA 1 h, 100 ng/ml LPS 30 min
In short: as §1

JNK1/2 = test: Phosphorylation of JNK1/2 by immunoblot in RAW cells; format: cell-based, mouse; details: RAW cells pretreated 30 ng/ml TSA 1 h, 100 ng/ml LPS 30 min
In short: as §1

Elk-1 = test: Phosphorylation of Elk-1 by immunoblot in RAW cells; format: cell-based, mouse; details: TSA 30 ng/ml 1 h and/or LPS 100 ng/ml 30 min
In short: (§2)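 RAW 264.7 cells grown in DME with 10% FBS were pretreated with TSA 30 ng/ml for 1 h, then given LPS 100 ng/ml for 30 min. Lysates were immunoblotted with phospho-specific antibodies to MAPK cascade members (phospho-MKK3/6, phospho-Elk-1).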

MKK3/6 = test: Phosphorylation of MKK3/6 by immunoblot in RAW cells; format: cell-based, mouse; details: TSA 30 ng/ml 1 h and/or LPS 100 ng/ml 30 min
In short: as §2

MKP-1 and p300 = test: MKP-1 interaction with p300 by co-immunoprecipitation in RAW cells; format: cell-based, mouse; details: RAW cells treated with TSA; IP p300, blot MKP-1
MKP-1 [1] = test: MKP-1 acetylation, [3H]sodium acetate labelled RAW cells; format: cell-based, mouse; details: [3H]sodium acetate 1 h, TSA 0.5 h, 100 ng/ml LPS 0–3 h
In short: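 RAW 264.7 cells metabolically labelled with [3H]sodium acetate for 1 h, plus TSA for 0.5 h, then LPS 100 ng/ml for 0–3 h. Lysates were immunoprecipitated with anti-MKP-1 and resolved by SDS-PAGE. Acetylation was detected by autoradiography; MKP-1 was immunoblotted as loading control.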

MKP-1 and p38 = test: MKP-1/p38 association by co-immunoprecipitation in RAW cells; format: cell-based, mouse; details: co-IP
In short: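 RAW 264.7 cells were treated with LPS and/or TSA for 1 h. Lysates were immunoprecipitated with anti-p38 or anti-MKP-1, and precipitates were immunoblotted reciprocally for MKP-1 or p38. The experiment was repeated twice.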

MKP-1 [2] = test: MKP-1 expression in RAW cells by immunoblot; format: cell-based, mouse; details: LPS and TSA 1 h
phospho-p38 = format: cell-based; details: MKP-1 immunoprecipitated from RAW cells treated with LPS and TSA 4 h
In short: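 RAW 264.7 cells grown in DME with 10% FBS were treated with LPS plus TSA, or with control, for 4 h. Endogenous MKP-1 was immunoprecipitated from the lysates and incubated with recombinant phospho-p38 or phospho-ERK1. Remaining phosphorylation was detected by immunoblotting with phospho-p38 or phospho-ERK antibodies. The amount of phospho-substrate added was shown as an input lane.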

mouse liver = test: LPS-induced liver inflammation, histology; format: in vivo; details: hematoxylin and eosin
In short: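 Mice received saline (control) or TSA i.p. each day from day −2, then an i.p. LPS injection on day 0. Livers were harvested 2 h or 2 d after LPS, sectioned and stained with hematoxylin and eosin to assess leukocyte infiltration, edema and necrosis.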

In the case of `CC(/C=C/C(=O)NO)=C\[C@@H](C)C(=O)c1ccc(N(C)C)cc1` [TSA, trichostatin A], the COX-2 expression (COX-2 and CXCL2) is reported as “slightly increases”, the CXCL2 expression (COX-2 and CXCL2) is reported as “slightly increases” and the “LPS-induced phosphorylation of p38” value (p38) is reported as “decreases phosphorylation of p38”. For the same compound, the “LPS-induced phosphorylation of ERK1/2” value (ERK1/2) was “decreases”, the “LPS-induced phosphorylation of JNK1/2” value (JNK1/2) was “not JNK1/2” and the “phosphorylation of Elk-1” value (Elk-1) was “decreases phosphorylation of p38 and Elk-1”. For the same compound, the “phosphorylation of MKK3/6” value (MKK3/6) was “does not affect phosphorylation of the upstream MAPKK MKK3/6”, the “MKP-1 association with p300” value (MKP-1 and p300) was “MKP-1 associates with p300 in TSA-treated macrophages” and the MKP-1 acetylation (MKP-1 [1]) was “increases MKP-1 acetylation”. The “association between p38 and MKP-1” value (MKP-1 and p38; LPS and TSA 1 h) was “increases the association between p38 and MKP-1 in cells”, the “interaction between MKP-1 and p38, TSA alone” value (MKP-1 and p38; TSA without LPS) was “increases the interaction between MKP-1 and p38, even in the absence of LPS” and the MKP-1 expression (MKP-1 [2]) was “increases the expression of MKP-1 levels”. The “removal of phosphate from recombinant phospho-p38 by MKP-1” value (phospho-p38) was “enhances the ability of MKP-1 to remove phosphate groups from recombinant phospho-p38”, the “LPS-induced leukocyte infiltration / inflammation in liver” value (mouse liver; livers 2 h after LPS) was “decreases LPS-induced inflammation” and the “LPS-induced hepatocyte edema and necrosis” value (mouse liver; livers 2 d after LPS) was “limits LPS-induced hepatocyte edema and necrosis”.
